Source: ChEMBL document CHEMBL5252516, “Linker Modification Strategies To Control the Prostate-Specific Membrane Antigen (PSMA)-Targeting and Pharmacokinetic Properties of DOTA-Conjugated PSMA Inhibitors” (J Med Chem, 2016)

Legend:
[1] = molecular target: T1, Glutamate carboxypeptidase 2 (Homo sapiens, UniProt Q04609); assay: Binding affinity to PSMA in human LNCaP cells after 45 mins in presence of 68Ga-labeled PSMA-10 by gamma counting assay; assay type: cell-based
Target sequence in this assay (Q04609 whole entry): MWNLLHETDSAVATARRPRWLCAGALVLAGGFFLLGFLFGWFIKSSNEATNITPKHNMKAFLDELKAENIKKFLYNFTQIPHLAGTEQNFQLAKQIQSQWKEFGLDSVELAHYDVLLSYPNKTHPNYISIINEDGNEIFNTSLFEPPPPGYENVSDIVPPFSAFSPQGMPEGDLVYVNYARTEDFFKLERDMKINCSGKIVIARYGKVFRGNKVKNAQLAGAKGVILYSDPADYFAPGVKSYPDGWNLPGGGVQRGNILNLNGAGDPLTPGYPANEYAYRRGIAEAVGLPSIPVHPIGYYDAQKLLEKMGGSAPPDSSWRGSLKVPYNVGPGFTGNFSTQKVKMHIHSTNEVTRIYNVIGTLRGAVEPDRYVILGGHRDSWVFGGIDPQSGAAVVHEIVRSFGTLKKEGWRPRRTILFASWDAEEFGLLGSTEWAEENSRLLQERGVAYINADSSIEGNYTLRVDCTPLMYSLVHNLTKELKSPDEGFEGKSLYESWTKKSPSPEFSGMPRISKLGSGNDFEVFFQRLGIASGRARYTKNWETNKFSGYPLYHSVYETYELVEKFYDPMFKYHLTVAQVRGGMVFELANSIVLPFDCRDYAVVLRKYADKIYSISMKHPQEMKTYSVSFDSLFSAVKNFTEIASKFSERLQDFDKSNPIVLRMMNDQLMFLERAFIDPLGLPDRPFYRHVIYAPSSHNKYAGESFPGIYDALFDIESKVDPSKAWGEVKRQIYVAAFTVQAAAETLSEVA

[2] = Drug uptake in iv dosed BALB/c athymic nude mouse tumor xenografted with human LNCaP cells treated with 68Ga-labeled compound measured upto 120 mins by microPET imaging analysis; assay type: ADME, organism-based; details: in vivo, 2 h
How it was run: (§1)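 Male BALB/c nu/nu mice, 6–8 weeks old, with subcutaneous LNCaP xenografts (6 × 10^6 cells in 50% Matrigel, right trunk) of about 1 cm. Tail-vein injection of 68Ga-labelled compound (~30 MBq, 0.5 nmol) under sevoflurane. Dynamic µPET: 60 min emission scan, then 100–120 min scan. SUVmean for tumor, muscle and kidney at 1 h; tumor/muscle ratio. One animal per compound.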

[3] = molecular target: T1, Glutamate carboxypeptidase 2; assay: Inhibition of PSMA in human LNCaP cells assessed as cell surface binding per 10^6 cells using 177Lu-labeled compound after 45 mins by gamma counting analysis; assay type: cell-based
How it was run: (§2)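 LNCaP cells (10^5/well) seeded on poly-L-lysine 24 h before. Incubated 45 min at 37 °C with 32 nM 177Lu-labelled compound (25 GBq/µmol) in Opti-MEM, with or without 500 µM 2-PMPA as blocker. Four ice-cold PBS washes, surface fraction stripped with 50 mM glycine pH 2.8, internalized fraction released by 0.3 M NaOH lysis. Both fractions gamma-counted, specific values given as %IA/10^6 cells. Triplicate.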
Target sequence in this assay (Q04609 whole entry, looked up): as the sequence (Q04609 whole entry) above

[4] = Distribution coefficient, logD of the compound at pH 7.4 in n-octanol/0.1 M HEPES by shake flask method; assay type: physicochemical
How it was run: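 Radiolabelled compound shaken to equilibrium in n-octanol / 0.1 M HEPES pH 7.4. Aliquots of both phases gamma-counted and logD calculated from the phase ratio. Mean ± SD.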

[5] = Ratio of drug uptake in tumor to muscle in iv dosed BALB/c athymic nude mouse xenografted with human LNCaP cells treated with 68Ga-labeled compound measured after 1 hr by microPET imaging analysis; assay type: ADME, organism-based; details: in vivo; how it was run: as §1
[6] = Binding affinity to human serum protein after 1 hr by gel filtration method; assay type: ADME
[7] = Drug uptake in iv dosed BALB/c athymic nude mouse tumor xenografted with human LNCaP cells treated with 68Ga-labeled compound measured after 1 hr by microPET imaging analysis; assay type: ADME, organism-based; details: in vivo; how it was run: as §1
[8] = Retention time of the compound by HPLC; assay type: physicochemical
[9] = Drug uptake in iv dosed BALB/c athymic nude mouse muscle xenografted with human LNCaP cells treated with 68Ga-labeled compound measured after 1 hr by microPET imaging analysis; assay type: ADME, organism-based; details: in vivo; how it was run: as §1
[10] = molecular target: T1, Glutamate carboxypeptidase 2; assay: Inhibition of PSMA in human LNCaP cells assessed as specific internalization per 10^6 cells using 177Lu-labeled compound after 45 mins by gamma counting analysis; assay type: cell-based; how it was run: as §2
Target sequence in this assay (Q04609 whole entry, looked up): as the sequence (Q04609 whole entry) above

[11] = Drug uptake in iv dosed BALB/c athymic nude mouse kidney xenografted with human LNCaP cells treated with 68Ga-labeled compound measured after 1 hr by microPET imaging analysis; assay type: ADME, organism-based; details: in vivo; how it was run: as §1

| Ki [1] | Drug uptake [2] | specific cell surface binding (% of applied activity per 10^6 cells) [3] | logD [4] | Ratio [5] | PB [6] | SUV [7] | Retention_time [8] | SUV [9] | specific internalization (% of added activity per 10^6 cells) [10] | SUV [11] | SMILES |
| --- | --- | --- | --- | --- | --- | --- | --- | --- | --- | --- | --- |
| 1.81 nM | Active | 16.8% | -2.1 | 5.2 | Not Active | 0.52 | 2.32 min | 0.1 | 7.17% | 3.63 | O=C(O)CC[C@H](NC(=O)N[C@@H](CCCCNC(=O)[C@H](Cc1ccc2ccccc2c1)NC(=O)c1ccc(CNC(=O)CN2CCN(CC(=O)O)CCN(CC(=O)O)CCN(CC(=O)O)CC2)cc1)C(=O)O)C(=O)O |
| 9.33 nM | Not Active | 4.14% | -0.91 | 1.5 | – | 0.23 | 1.81 min | 0.15 | 1.24% | 6.86 | O=C(O)CC[C@H](NC(=O)N[C@@H](CCCCNC(=O)[C@H]1CC[C@H](CNC(=O)CN2CCN(CC(=O)O)CCN(CC(=O)O)CCN(CC(=O)O)CC2)CC1)C(=O)O)C(=O)O |
| 17.7 nM | Not Active | 1.09% | -1.44 | 3.5 | – | 0.39 | 2.48 min | 0.11 | 0.13% | 3.62 | O=C(O)CC[C@H](NC(=O)N[C@@H](CCCCNC(=O)[C@H]1CC[C@H](CNC(=O)[C@H](Cc2ccc3ccccc3c2)NC(=O)CN2CCN(CC(=O)O)CCN(CC(=O)O)CCN(CC(=O)O)CC2)CC1)C(=O)O)C(=O)O |
| 6.31 nM | – | 9.07% | -1.88 | 2 | – | 0.14 | 2.58 min | 0.07 | 2.99% | 2.26 | O=C(O)CC[C@H](NC(=O)N[C@@H](CCCCNC(=O)[C@H](Cc1ccc2ccccc2c1)NC(=O)CCCCCNC(=O)CN1CCN(CC(=O)O)CCN(CC(=O)O)CCN(CC(=O)O)CC1)C(=O)O)C(=O)O |
| 24.7 nM | Not Active | 4.49% | -1.43 | 3.9 | Not Active | 0.54 | 2.07 min | 0.14 | 2.7% | 8.1 | O=C(O)CC[C@H](NC(=O)N[C@@H](CCCCNC(=O)[C@H]1CC[C@H](CNC(=O)c2ccc(CNC(=O)CN3CCN(CC(=O)O)CCN(CC(=O)O)CCN(CC(=O)O)CC3)cc2)CC1)C(=O)O)C(=O)O |
| 28.6 nM | – | 1.68% | -2.03 | 1.6 | – | 0.31 | 2.71 min | 0.2 | 1.77% | 4.79 | O=C(O)CC[C@H](NC(=O)N[C@@H](CCCCNC(=O)[C@H](Cc1ccc2ccccc2c1)NC(=O)CN1CCN(CC(=O)O)CCN(CC(=O)O)CCN(CC(=O)O)CC1)C(=O)O)C(=O)O |
| 0.5 nM | Active | 4.93% | -1.98 | 2.7 | – | 0.63 | 2.59 min | 0.23 | 2.22% | 6.57 | O=C(O)CC[C@H](NC(=O)N[C@@H](CCCCNC(=O)[C@H](Cc1ccc(-c2ccccc2)cc1)NC(=O)CN1CCN(CC(=O)O)CCN(CC(=O)O)CCN(CC(=O)O)CC1)C(=O)O)C(=O)O |
| – | Active | 11.4% | -2 | – | Not Active | 0.59 | 2.63 min | 0.07 | 16.2% | 2.87 | O=C(O)CC[C@H](NC(=O)N[C@@H](CCCCNC(=O)[C@H](Cc1ccc2ccccc2c1)NC(=O)[C@H]1CC[C@H](CNC(=O)CN2CCN(CC(=O)O)CCN(CC(=O)O)CCN(CC(=O)O)CC2)CC1)C(=O)O)C(=O)O [VIPIVOTIDE TETRAXETAN] |
| 12.8 nM | Not Active | 6.58% | -1.95 | 3.6 | – | 0.29 | 2.59 min | 0.08 | 0.9% | 2.15 | O=C(O)CC[C@H](NC(=O)N[C@@H](CCCCNC(=O)[C@H](Cc1cccc2ccccc12)NC(=O)[C@H]1CC[C@H](CNC(=O)CN2CCN(CC(=O)O)CCN(CC(=O)O)CCN(CC(=O)O)CC2)CC1)C(=O)O)C(=O)O |
| 12 nM | – | 10.6% | -1.71 | 4.9 | – | – | 1.69 min | – | 9.47% | – | O=C(O)CCc1ccc(O)c(CN(CCN(CC(=O)O)Cc2cc(CCC(=O)NCCCCCC(=O)NCCCC[C@H](NC(=O)N[C@@H](CCC(=O)O)C(=O)O)C(=O)O)ccc2O)CC(=O)O)c1 [GOZETOTIDE] |
| 1.97 nM | Active | 8.54% | -1.99 | 2.2 | – | 0.28 | 1.56 min | 0.13 | 5.11% | 2.68 | O=C(O)CC[C@H](NC(=O)N[C@@H](CCCCNC(=O)c1ccc(CNC(=O)CN2CCN(CC(=O)O)CCN(CC(=O)O)CCN(CC(=O)O)CC2)cc1)C(=O)O)C(=O)O |
| – | – | – | – | Not Determined(Unstable) | – | Not Determined(Unstable) | 2.7 min | Not Determined(Unstable) | – | Not Determined(Unstable) | O=C(O)CC[C@H](NC(=O)N[C@@H](CCCCNC(=O)c1ccc(CNC(=O)[C@H](Cc2ccc3ccccc3c2)NC(=O)[C@H]2CC[C@H](CNC(=O)CN3CCN(CC(=O)O)CCN(CC(=O)O)CCN(CC(=O)O)CC3)CC2)cc1)C(=O)O)C(=O)O |
| 7.51 nM | Active | 14.3% | -1.94 | 5.6 | – | 0.56 | 1.78 min | 0.1 | 3.66% | 3.16 | O=C(O)CC[C@H](NC(=O)N[C@@H](CCCCNC(=O)c1ccc(CNC(=O)c2ccc(CNC(=O)CN3CCN(CC(=O)O)CCN(CC(=O)O)CCN(CC(=O)O)CC3)cc2)cc1)C(=O)O)C(=O)O |
| 19.4 nM | Not Active | 0.23% | -1.98 | 0.9 | – | 0.18 | 2.28 min | 0.21 | 0.03% | 2.91 | O=C(O)CC[C@H](NC(=O)N[C@@H](CCCCNC(=O)[C@H]1CC[C@H](CNC(=O)[C@H]2CC[C@H](CNC(=O)[C@H]3CC[C@H](CNC(=O)CN4CCN(CC(=O)O)CCN(CC(=O)O)CCN(CC(=O)O)CC4)CC3)CC2)CC1)C(=O)O)C(=O)O |
| 6.19 nM | Active | 25.2% | -2.12 | 2.1 | – | 0.52 | 2.44 min | 0.25 | 6.86% | 2.21 | O=C(O)CC[C@H](NC(=O)N[C@@H](CCCCNC(=O)c1ccc(CNC(=O)c2ccc(CNC(=O)c3ccc(CNC(=O)c4ccc(CNC(=O)CN5CCN(CC(=O)O)CCN(CC(=O)O)CCN(CC(=O)O)CC5)cc4)cc3)cc2)cc1)C(=O)O)C(=O)O |
| 8.86 nM | Active | 12.2% | -2.02 | – | – | 0.69 | 2.56 min | 0.27 | 7.18% | 3.98 | O=C(O)CC[C@H](NC(=O)N[C@@H](CCCCNC(=O)[C@@H](Cc1ccc2ccccc2c1)NC(=O)[C@H]1CC[C@H](CNC(=O)CN2CCN(CC(=O)O)CCN(CC(=O)O)CCN(CC(=O)O)CC2)CC1)C(=O)O)C(=O)O |
